In brackets after ≈: the same amount, converted by molar mass. Some results are limits rather than exact numbers.

As a reminder, the inhibition is how much of the control response was suppressed. The low end stands for a weak effect, the high end for a strong effect. Usually MIC stands for the lowest concentration found to suppress growth. A higher MIC goes with weaker potency.

A short description of assay [1]: Antioxidant activity assessed as ascorbic acid equivalent ferric ion reducing activity per 100 gram at 200 ug/ml by FRAP assay. The assay is classed as functional.
The test system of assay [2] is Mycobacterium tuberculosis. As to the kind of experiment: Antimycobacterial activity against Mycobacterium tuberculosis H37Rv at 250 ug/ml. The assay is classed as functional. The method in brief:
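M. tuberculosis H37Rv tested on L.J. (Löwenstein–Jensen) medium.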

In another assay the test system is Candida albicans. Put plainly: Antifungal activity against Candida albicans MTCC 227 after 48 hrs by broth microdilution method. The assay is classed as functional. The settings on record: MTCC 227, 48 h. (In general: In broth dilution the organism is exposed to a series of concentrations in liquid medium.)
The next assay concerns Aspergillus fumigatus. As to the kind of experiment: Antifungal activity against Aspergillus fumigatus MTCC 3008 after 48 hrs by broth microdilution method. The assay is classed as functional. Particulars: MTCC 3008, 48 h.
A further assay deals with Vibrio cholerae. Put plainly: Antibacterial activity against Vibrio cholerae MTCC 3906 after 24 hrs by broth microdilution method. It counts as functional. The settings on record: MTCC 3906, 24 h.
For a further assay, the system named is Salmonella typhi. As to the kind of experiment: Antibacterial activity against Salmonella typhi MTCC 98 after 24 hrs by broth microdilution method. It counts as functional, Salmonella enterica subsp. enterica serovar Typhi. The settings on record: Salmonella enterica, MTCC 98, 24 h.
The subject of another assay is Escherichia coli. As to the kind of experiment: Antibacterial activity against Escherichia coli MTCC 443 after 24 hrs by broth microdilution method. It counts as functional. The settings on record: MTCC 443, 24 h.
The test system of the next assay is Streptococcus pneumoniae. Put plainly: Antibacterial activity against Streptococcus pneumoniae MTCC 1936 after 24 hrs by broth microdilution method. The assay is classed as functional. Particulars: MTCC 1936, 24 h.
Another assay concerns Clostridium tetani. Put plainly: Antibacterial activity against Clostridium tetani MTCC 449 after 24 hrs by broth microdilution method. Particulars: MTCC 449, 24 h. It counts as functional.
Another assay relates to Bacillus subtilis. Put plainly: Antibacterial activity against Bacillus subtilis MTCC 441 after 24 hrs by broth microdilution method. The settings on record: MTCC 441, 24 h. It counts as functional.

With `Cc1nn(-c2ccc(Cl)c(Cl)c2)c2c1[C@@H]1c3c(ccc4c(C)cc(=O)oc34)OC[C@@H]1C(C)(C)O2`, the Activity in assay [1] came to 150 mmol. Besides, at 250 µg/mL the inhibition in [2] was 70%. The MIC in the assay on Candida albicans is 200 µg/mL (≈ 402 µM); in the assay with Aspergillus fumigatus it was 500 µg/mL (≈ 1010 µM); against Vibrio cholerae it was 125 µg/mL (≈ 251 µM); in the assay with Salmonella typhi, 250 µg/mL (≈ 503 µM); in the assay with Escherichia coli, 200 µg/mL (≈ 402 µM); in the assay with Streptococcus pneumoniae it was 250 µg/mL (≈ 503 µM). Also, the minimum inhibitory concentration (MIC) in the assay with Clostridium tetani and in the assay on Bacillus subtilis was 250 µg/mL (≈ 503 µM) in each case.

For the compound `Cc1nn(-c2ccc(Cl)c(Cl)c2)c2c1[C@@H]1c3cc4cccc(C)c4nc3SC[C@@H]1CO2`, in assay [1], the Activity worked out at 61.7 mmol. In assay [2], this compound displayed an inhibition at 250 µg/mL of 38%. The MIC against Candida albicans is 500 µg/mL (≈ 1070 µM); against Aspergillus fumigatus, 1000 µg/mL (≈ 2130 µM); against Vibrio cholerae it was 250 µg/mL (≈ 534 µM); in the assay on Salmonella typhi, 250 µg/mL (≈ 534 µM); with Escherichia coli, 250 µg/mL (≈ 534 µM); against Streptococcus pneumoniae, 62.5 µg/mL (≈ 133 µM). Moreover, the MIC with Clostridium tetani worked out at 250 µg/mL (≈ 534 µM); with Bacillus subtilis, 200 µg/mL (≈ 427 µM).

As to `Cc1cc(=O)oc2c3c(ccc12)OC[C@H]1[C@@H]3c2c(-c3ccccc3)nn(-c3ccccc3)c2OC1(C)C`, in assay [1], the Activity is 160 mmol. Also, the inhibition at 250 µg/mL in assay [2] was found to be 80%. Moreover, the MIC against Candida albicans is 1000 µg/mL (≈ 2040 µM); against Aspergillus fumigatus it was greater than 1000 µg/mL; against Vibrio cholerae it was 125 µg/mL (≈ 255 µM); against Salmonella typhi, 100 µg/mL (≈ 204 µM); against Escherichia coli it was 125 µg/mL (≈ 255 µM); against Streptococcus pneumoniae, 125 µg/mL (≈ 255 µM). Also, the minimal inhibitory concentration (MIC) is 100 µg/mL (≈ 204 µM) against Clostridium tetani and 200 µg/mL (≈ 408 µM) in the assay on Bacillus subtilis.

As to `Cc1ccc(-n2nc(C)c3c2OC[C@H]2CSc4nc5c(C)cccc5cc4[C@@H]32)cc1`, the Activity in assay [1] came to 112 mmol. At 250 µg/mL the inhibition in [2] was 63%. For the same compound, the minimum inhibitory concentration (MIC) was found to be 1000 µg/mL (≈ 2420 µM) in the assay on Candida albicans; 200 µg/mL (≈ 484 µM) in the assay with Aspergillus fumigatus; 125 µg/mL (≈ 302 µM) against Vibrio cholerae; 125 µg/mL (≈ 302 µM) against Salmonella typhi; 100 µg/mL (≈ 242 µM) against Escherichia coli; 200 µg/mL (≈ 484 µM) with Streptococcus pneumoniae. The MIC worked out at 250 µg/mL (≈ 605 µM) against Clostridium tetani and 200 µg/mL (≈ 484 µM) in the assay on Bacillus subtilis.

For the compound `Cc1nn(-c2ccccc2)c2c1[C@@H]1c3c(ccc4c(C)cc(=O)oc34)OC[C@@H]1CO2`, the Activity in [1] turned out to be 120 mmol. The same compound showed an inhibition at 250 µg/mL in [2] of 65%. Besides, the minimum inhibitory concentration (MIC) in the assay with Candida albicans was greater than 1000 µg/mL; with Aspergillus fumigatus, greater than 1000 µg/mL; against Vibrio cholerae, 250 µg/mL (≈ 624 µM); in the assay with Salmonella typhi, 200 µg/mL (≈ 499 µM); against Escherichia coli it was 250 µg/mL (≈ 624 µM); against Streptococcus pneumoniae, 250 µg/mL (≈ 624 µM). The MIC is 250 µg/mL (≈ 624 µM) in the assay with Clostridium tetani and 500 µg/mL (≈ 1250 µM) with Bacillus subtilis.

Turning to `Cc1nn(-c2cccc(Cl)c2)c2c1[C@@H]1c3c(ccc4c(C)cc(=O)oc34)OC[C@@H]1C(C)(C)O2`, the Activity in assay [1] is 225 mmol. The inhibition at 250 µg/mL in assay [2] was found to be 29%. The MIC was 500 µg/mL (≈ 1080 µM) in the assay on Candida albicans; 1000 µg/mL (≈ 2160 µM) against Aspergillus fumigatus; 250 µg/mL (≈ 540 µM) in the assay with Vibrio cholerae; 200 µg/mL (≈ 432 µM) with Salmonella typhi; 200 µg/mL (≈ 432 µM) with Escherichia coli; 62.5 µg/mL (≈ 135 µM) in the assay on Streptococcus pneumoniae. The MIC against Clostridium tetani and against Bacillus subtilis was 200 µg/mL (≈ 432 µM) throughout.

Consider `Cc1nn(-c2ccccc2Cl)c2c1[C@@H]1c3cc4cccc(C)c4nc3SC[C@@H]1C(C)(C)O2` (single isomer, unassigned), for which the Activity in assay [1] came out at 115 mmol. This compound had an inhibition at 250 µg/mL in assay [2] of 50%. Further, the MIC in the assay on Candida albicans worked out at 250 µg/mL (≈ 541 µM); against Aspergillus fumigatus it was 500 µg/mL (≈ 1080 µM); in the assay with Vibrio cholerae, 200 µg/mL (≈ 433 µM); in the assay with Salmonella typhi, 100 µg/mL (≈ 216 µM); in the assay with Escherichia coli, 200 µg/mL (≈ 433 µM); against Streptococcus pneumoniae, 250 µg/mL (≈ 541 µM). Besides, the MIC was determined as 100 µg/mL (≈ 216 µM) in the assay on Clostridium tetani and 250 µg/mL (≈ 541 µM) with Bacillus subtilis.

Turning to `Cc1ccc(-n2nc(C)c3c2OC(C)(C)[C@H]2COc4ccc5c(C)cc(=O)oc5c4[C@@H]32)cc1`, the Activity in [1] turned out to be 240 mmol. The compound also returned an inhibition at 250 µg/mL in assay [2] of 32%. Also, the MIC amounted to 250 µg/mL (≈ 565 µM) in the assay on Candida albicans; 250 µg/mL (≈ 565 µM) against Aspergillus fumigatus; 500 µg/mL (≈ 1130 µM) in the assay with Vibrio cholerae; 250 µg/mL (≈ 565 µM) in the assay on Salmonella typhi; 100 µg/mL (≈ 226 µM) in the assay on Escherichia coli; 100 µg/mL (≈ 226 µM) against Streptococcus pneumoniae. Moreover, the MIC with Clostridium tetani and against Bacillus subtilis was 250 µg/mL (≈ 565 µM) in each case.

On to `Cc1nn(-c2ccccc2)c2c1[C@@H]1c3cc4cccc(C)c4nc3SC[C@@H]1C(C)(C)O2` (single isomer, unassigned), for which, in assay [1], the Activity worked out at 83.5 mmol. Also, in assay [2], at 250 µg/mL the inhibition was 49%. Moreover, the MIC with Candida albicans is greater than 1000 µg/mL; in the assay on Aspergillus fumigatus it was 1000 µg/mL (≈ 2340 µM); against Vibrio cholerae, 125 µg/mL (≈ 292 µM); with Salmonella typhi, 100 µg/mL (≈ 234 µM); against Escherichia coli it was 200 µg/mL (≈ 468 µM); with Streptococcus pneumoniae it was 100 µg/mL (≈ 234 µM). The results for the MIC with Clostridium tetani and in the assay with Bacillus subtilis were 100 µg/mL (≈ 234 µM) and 250 µg/mL (≈ 585 µM), respectively.

The record behind these values is ChEMBL document CHEMBL2331438, “An efficient domino reaction in ionic liquid: synthesis and biological evaluation of some pyrano- and thiopyrano-fused heterocycles” (2013).
